Bioassay records as filed in PubChem.
Sampled rows, rich in hits. Any-hit rate of the full collection: about 3.8%.
Kir21 block – Kir2.1 (mouse) channel inhibition. P35561. HEK293-Kir2.1, FluxOR thallium flux fluorescence; hits give low values. B-score at 10 µM. 0.85% of 310,000 active;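 active means fluorescence ratio B-score at or below minus 3 SD of library scores, with starting-brightness B-score within 2 SD, cut at about -4.2 in these data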;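 further: channel flux triggered by added potassium and thallium sulfate stimulus; B-score of peak minus minimum fluorescence over baseline after thallium stimulus; more negative B-score means stronger Kir2.1 block with less thallium influx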
Target sequence (P35561 whole entry, looked up): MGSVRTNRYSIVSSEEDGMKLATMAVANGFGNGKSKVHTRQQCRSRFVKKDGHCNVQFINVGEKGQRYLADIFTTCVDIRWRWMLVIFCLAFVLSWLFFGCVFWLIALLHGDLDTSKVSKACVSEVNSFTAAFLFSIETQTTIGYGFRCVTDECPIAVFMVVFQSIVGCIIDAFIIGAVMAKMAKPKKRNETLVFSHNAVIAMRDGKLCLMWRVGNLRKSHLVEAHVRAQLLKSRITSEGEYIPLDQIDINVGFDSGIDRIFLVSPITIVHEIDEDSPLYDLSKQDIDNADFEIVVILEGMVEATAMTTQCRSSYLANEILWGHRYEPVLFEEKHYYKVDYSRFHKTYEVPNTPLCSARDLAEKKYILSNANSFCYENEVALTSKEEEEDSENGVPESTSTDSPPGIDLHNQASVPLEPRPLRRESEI
KCNQ1 block – inhibitors of human KCNQ1 potassium channel; 1.3% of 310,000 active; B-score at 10 µM; P51787; CHO-K1 KCNQ1, FluxOR thallium flux fluorescence; hits give high values;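 active means compounds whose thallium flux B-score, printed positive for inhibition, exceeds three library SD while starting fluorescence stays within three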;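 further: channel opened by potassium depolarization with thallium stimulus after 20 min compound exposure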
hERG protect – shields human hERG channel from block by proarrhythmic agents; Q12809; CHO-hERG, FluxOR thallium flux, dofetilide IC70 present; activation (rescue from dofetilide block), less the hit threshold, % at 10 µM; 0.51% of 310,000 active; AID 1511;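 active means activation above the mean of controls blocked by dofetilide plus 5 SD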;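 further: thallium influx through hERG after potassium depolarization seen as dye fluorescence rise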
KCNK3 inh – human KCNK3 channel inhibition, primary screen. O14649. CHO-KCNK3 thallium flux, FluxOR fluorescence; hits give low values. B-score at 10 µM. 0.84% of 340,000 active. AID 602410;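 active means B-score under library mean minus 4 SD, starting fluorescence ratio at most library mean plus 5 SD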;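 further: more negative B-score means stronger inhibition of thallium flux through KCNK3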
Target sequence (O14649 whole entry, looked up): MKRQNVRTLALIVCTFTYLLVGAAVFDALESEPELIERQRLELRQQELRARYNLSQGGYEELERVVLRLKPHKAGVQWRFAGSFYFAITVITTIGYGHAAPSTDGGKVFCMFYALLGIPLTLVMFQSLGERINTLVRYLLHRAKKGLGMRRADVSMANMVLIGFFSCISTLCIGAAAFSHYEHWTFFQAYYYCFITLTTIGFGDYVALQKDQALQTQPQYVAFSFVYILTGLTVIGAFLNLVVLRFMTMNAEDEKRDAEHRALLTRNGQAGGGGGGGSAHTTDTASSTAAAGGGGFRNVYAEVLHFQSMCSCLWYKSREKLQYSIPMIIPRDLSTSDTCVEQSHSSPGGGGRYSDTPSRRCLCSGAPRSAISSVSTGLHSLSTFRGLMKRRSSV
KCNQ1 pot – human KCNQ1 channel potentiation or activation. P51787. B-score at 10 µM. 0.35% of 310,000 active. CHO-K1 KCNQ1, thallium flux FluxOR fluorescence; hits give high values;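 active means fluorescence ratio B-score, a plate-corrected score, at least three library SD, with initial intensity B-score within 5 SD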
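assay system = KCNQ1-transfected CHO-K1 cells | medium = assay buffer with matched DMSO | probe or stimulus = depolarizing K+/Tl+ stimulus, K2SO4 and Tl2SO4 each 12.5 mM in 5x stock | dosing = single dose | incubation = dye 90 min, compound 20 min, room temperature | detection = kinetic FluxOR fluorescence, 10 s baseline plus 110 s post-stimulus | evaluation = ratio B score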
KCNK9 block – inhibitors of human KCNK9 two-pore domain potassium channel. Q9NPC2. 1.2% of 310,000 active. HEK293 KCNK9, FluxOR thallium flux fluorescence; hits give low values. AID 488922. B-score at 10 µM;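 active means ratio B-score over 3 SD below the library mean, with starting fluorescence within 5 SD of its mean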;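 further: negative B-score means less thallium flux so channel inhibition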
KCNQ1 block val – confirmation of human KCNQ1 potassium channel inhibitors; shares compounds with KCNQ1 block; KCNQ1 cell line, FluxOR thallium flux fluorescence; inhibition, % at 10 µM; 93% of 1,600 active;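 active means primary screen active, with duplicate mean exceeding buffer control mean plus 3 SD of buffer wells, cut at about 28% in these data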
CHO Tl flux – counter-screen for KCNQ1 inhibitors: effect in parental CHO cells; shares compounds with KCNQ1 block; parental CHO-K1, FluxOR thallium flux fluorescence ratio; hits give low values; zero means no signal rise above baseline; fluorescence ratio (Tl flux) at 10 µM; 21% of 1,600 active; AID 588366;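 active means mean of duplicate thallium-flux fluorescence ratios in parental host cells more than 5 SD below the buffer control mean, cut at about 0.38 in these data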;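 further: ratio is peak minus minimum fluorescence divided by baseline fluorescence; actives read low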
KCNQ1 APC inh – confirmation of human KCNQ1 potassium channel inhibitors by electrophysiology. 20% of 490 active. KCNQ1-CHO cells, automated patch clamp current. AID 624120. calls only at 10 µM. shares compounds with KCNQ1 block;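 active means KCNQ1 current drop exceeding 3 SD of negative control wells, seen in both duplicate runs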;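 further: steady state current during a 2 s step from -80 to +40 mV; negative values mean current inhibition and positive values mean potentiation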
KCNQ2 spec – selectivity of KCNQ1 inhibitors: inhibition of rat KCNQ2 channel; shares compounds with KCNQ1 block; KCNQ2 cells, FluxOR thallium flux fluorescence; inhibition, % at 10 µM; 71% of 1,600 active; AID 651746;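 active means mean percent inhibition of the KCNQ2 thallium signal more than 5 SD above the buffer-only control wells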;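 further: KCNQ2 expressed in CHO cells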
KCNQ1-KCNE1 inh – selectivity of KCNQ1 inhibitors: inhibition of human KCNQ1/KCNE1 channel; KCNQ1/KCNE1 cells, FluxOR thallium flux fluorescence; inhibition, % at 10 µM; 77% of 1,600 active; shares compounds with KCNQ1 block;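 active means mean percent inhibition of duplicate wells above the buffer-only control mean plus 3 SD of those controls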
Large screens that a line does not name were inactive (follow-up assays come after a bar, where shown).

CCCC1=C(C(=O)OCC)C(c2cccs2)C(C#N)=C(N)O1 (configuration not stated)	none
CCN1C(=O)/C(=C\N2CCN(C(=O)c3ccco3)CC2)SC1=S	none
Cc1cc(C(=O)NC2CCCc3c2cnn3-c2ccc(C)c(C)c2)n(C)n1 (configuration not stated)	KCNQ1 block 11 | KCNQ1 block val 102 | CHO Tl flux inactive | KCNQ1 APC inh inactive | KCNQ2 spec 91% | KCNQ1-KCNE1 inh 84%
N#Cc1cn(CCOc2ccc(F)cc2)c2ccccc12	none
CCCc1cc(C(=O)N(C)CC(=O)Nc2ccc(OCC)c(OCC)c2)sc1C	none
Cc1nc(-c2ccc(S(=O)(=O)N3CCN(c4cccc(C)c4C)CC3)cc2)co1	KCNQ1 block 6 | KCNQ1 block val 74 | CHO Tl flux inactive | KCNQ2 spec 104% | KCNQ1-KCNE1 inh 112%
Cc1c(S(=O)(=O)N2CCN(c3ccccc3)CC2)c(=O)n(C)c(=O)n1C	none
Cc1csc2ncnc(N3CCN(C(=S)Nc4ccc(C(F)(F)F)cc4)CC3)c12	KCNQ1 block 10 | KCNQ1 block val 112 | CHO Tl flux inactive | KCNQ1 APC inh inactive | KCNQ2 spec 74% | KCNQ1-KCNE1 inh 94%
Cc1ccc(NC(=O)Nc2ccc(F)c(Cl)c2)cc1	KCNQ1 block 8 | KCNQ1 block val 78 | CHO Tl flux inactive | KCNQ2 spec inactive | KCNQ1-KCNE1 inh 44%
COc1ccc(CCC(C)NCCc2ccc(Cl)cc2Cl)cc1 (configuration not stated)	Kir21 block -13.4, KCNQ1 block 14 | KCNQ1 block val 99.0 | CHO Tl flux inactive | KCNQ2 spec 96.3% | KCNQ1-KCNE1 inh 106.5%
Cc1nn(-c2ccc(Cl)cc2Cl)c(=O)c2ccccc12	none
CCOC(=O)C1=C(C)N=c2s/c(=C\c3ccc(O)c([N+](=O)[O-])c3)c(=O)n2C1c1ccccc1OC (configuration not stated)	KCNQ1 block 18 | KCNQ1 block val 144 | CHO Tl flux 0.3 | KCNQ2 spec 109% | KCNQ1-KCNE1 inh active
COc1ccccc1N1CCN(C2CCCN(S(=O)(=O)c3ccc(C)cc3)C2)CC1 (configuration not stated)	none
CC(C)(C)C1CCC2(CC1)C(C#N)=C(SCC(=O)NC1CCCCC1)NC(=O)C2C#N (configuration not stated)	KCNQ1 block 9 | KCNQ1 block val 71.5 | CHO Tl flux inactive | KCNQ2 spec 72.0% | KCNQ1-KCNE1 inh inactive
COc1cccc(N2CCN(c3ncnc4c3[nH]c3ccccc34)CC2C)c1 (configuration not stated)	KCNQ1 block 12 (no result: KCNK3 inh) | KCNQ1 block val 142 | CHO Tl flux 0.32 | KCNQ2 spec 124% | KCNQ1-KCNE1 inh active
Cn1c(C=O)c(-c2ccc3cc[nH]c3c2)c2ccccc21	none (no result: Kir21 block, KCNQ1 block, hERG protect, KCNQ1 pot, KCNK9 block)
CC(Nc1ccc(Cl)cc1)c1cc(Cl)ccc1O (configuration not stated)	Kir21 block -5.8, KCNQ1 block 6 | KCNQ1 block val 124 | CHO Tl flux inactive | KCNQ2 spec inactive | KCNQ1-KCNE1 inh 152%
Cc1ccc(C)c(S(=O)(=O)NCCCc2ccccc2)c1	KCNQ1 block 7 | KCNQ1 block val 98 | CHO Tl flux inactive | KCNQ1 APC inh inactive | KCNQ2 spec inactive | KCNQ1-KCNE1 inh inactive
NC(=O)c1ccc[n+](CC(=O)Nc2ccccc2C(=O)O)c1	none
N#CCCN(C(=S)NC(=O)c1cccs1)c1ccccc1F	none (no result: Kir21 block, KCNQ1 block, hERG protect, KCNQ1 pot, KCNK9 block)
O=C(c1ccc2nc[nH]c2c1)N1CCN(c2ncc(C(F)(F)F)cc2Cl)CC1	KCNQ1 block 8 | KCNQ1 block val inactive | CHO Tl flux inactive | KCNQ2 spec inactive | KCNQ1-KCNE1 inh inactive
COc1ccc(NC(=O)CON=CC(=O)Nc2ccc(C)cc2)c(OC)c1	none (no result: Kir21 block, KCNQ1 block, hERG protect, KCNQ1 pot, KCNK9 block)
Cn1cnnc1SCC(=O)NC1CC1	none (no result: Kir21 block, KCNQ1 block, hERG protect, KCNQ1 pot, KCNK9 block)
COc1ccc(C(c2c(O)ccc3ccccc23)N2CCOCC2)c(OC)c1 (configuration not stated)	KCNQ1 block 7 | KCNQ1 block val 113 | CHO Tl flux 0.35 | KCNQ2 spec 108% | KCNQ1-KCNE1 inh 142%
COc1cccc(N2CCc3c(C)nc4ccc(Cl)cc4c32)c1	Kir21 block -13.9, KCNQ1 block 6 | KCNQ1 block val 101.5 | CHO Tl flux inactive | KCNQ1 APC inh active | KCNQ2 spec 98.3% | KCNQ1-KCNE1 inh 77.0%
CCCn1cc(CN2CCC(n3nccc3NC(=O)c3ccc4c(c3)OCO4)CC2)c(C)n1	none
CC1CCCC(=NNc2ccc3ccccc3n2)C1 (configuration not stated)	none (no result: Kir21 block, KCNQ1 block, hERG protect, KCNQ1 pot, KCNK9 block)
Cc1nnc(NC(=O)CSc2nnnn2Cc2ccccc2)s1	none
Cc1c(Cl)cccc1NC(=S)NCCc1ccc(Cl)cc1	KCNQ1 block 15 | KCNQ1 block val 73.0 | CHO Tl flux inactive | KCNQ2 spec 79.0% | KCNQ1-KCNE1 inh 51.0%
Cc1csc(NC(=O)c2sc3nc(-c4cccs4)ccc3c2N)n1	KCNQ1 block 16 (no result: KCNK3 inh) | KCNQ1 block val 123.5 | CHO Tl flux 0.244 | KCNQ2 spec inactive | KCNQ1-KCNE1 inh inactive
Cc1ccc2nnnc(-c3ccccc3)c2c1	none
Cc1cc(C)cc(NC(=S)NCCSc2ccc(Cl)cc2)c1	KCNQ1 block 10 | KCNQ1 block val 110.5 | CHO Tl flux inactive | KCNQ1 APC inh inactive | KCNQ2 spec 108.0% | KCNQ1-KCNE1 inh 112.5%
O=S(=O)(Nc1c(O)ccc2ccccc12)c1ccccc1	KCNQ1 block 11 | KCNQ1 block val 56 | CHO Tl flux inactive | KCNQ2 spec inactive | KCNQ1-KCNE1 inh 90%
S=C(NCCc1ccccc1)Nc1ccc(Cl)cc1Cl	KCNQ1 block 7 | KCNQ1 block val 33.5 | CHO Tl flux inactive | KCNQ2 spec inactive | KCNQ1-KCNE1 inh inactive
COc1cc(NC(=O)CN2C(=O)c3ccccc3S2(=O)=O)cc(OC)c1	none (no result: Kir21 block, KCNQ1 block, hERG protect, KCNQ1 pot, KCNK9 block)
CSc1cccc(NC(=O)CSc2ncccc2C(=O)Oc2cccc([N+](=O)[O-])c2)c1	none
Cc1ccc2nc(/C(C#N)=C\c3ccc([N+](=O)[O-])o3)[nH]c2c1	none
CCC(=O)Nc1ccccc1C(=O)OC(c1ccccc1)c1ccccc1	none
CC1CCCCN1CC(O)COCCC12CC3CC(CC(C3)C1)C2 (configuration not stated)	KCNQ1 block 8 | KCNQ1 block val 90 | CHO Tl flux inactive | KCNQ1 APC inh active | KCNQ2 spec 71% | KCNQ1-KCNE1 inh 64%
CCCN(CC(=O)Nc1ccccc1C)C(=O)c1ccc(OCc2c(C)noc2C)cc1	none (no result: Kir21 block, KCNQ1 block, hERG protect, KCNQ1 pot, KCNK9 block)
